Source: ChEMBL document CHEMBL1147708 (Bioorg Med Chem Lett, 2006)
Each block holds one compound with its values, some of them ahead of it.

Columns and labels:
[1] = biological target: T1, Cytochrome P450 26A1 (Homo sapiens, UniProt O43174); test: Inhibition of CYP26 expressed in human T47D cell line
T1 sequence (O43174 whole entry): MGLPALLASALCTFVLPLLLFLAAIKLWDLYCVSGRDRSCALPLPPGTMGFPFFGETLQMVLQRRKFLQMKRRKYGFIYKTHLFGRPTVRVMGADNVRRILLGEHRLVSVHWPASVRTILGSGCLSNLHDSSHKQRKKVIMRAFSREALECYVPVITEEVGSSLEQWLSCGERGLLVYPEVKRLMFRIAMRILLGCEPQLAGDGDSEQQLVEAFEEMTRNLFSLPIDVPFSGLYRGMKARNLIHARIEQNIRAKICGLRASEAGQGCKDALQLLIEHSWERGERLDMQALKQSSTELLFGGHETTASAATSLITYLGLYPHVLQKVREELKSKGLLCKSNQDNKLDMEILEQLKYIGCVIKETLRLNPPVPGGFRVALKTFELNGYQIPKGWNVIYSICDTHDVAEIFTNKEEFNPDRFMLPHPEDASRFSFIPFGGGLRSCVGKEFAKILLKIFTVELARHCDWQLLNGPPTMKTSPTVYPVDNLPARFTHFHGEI

[2] = biological target: Cytochrome P450 3A4 (Homo sapiens, UniProt P08684)
Cytochrome P450 3A4, sequence (P08684 whole entry): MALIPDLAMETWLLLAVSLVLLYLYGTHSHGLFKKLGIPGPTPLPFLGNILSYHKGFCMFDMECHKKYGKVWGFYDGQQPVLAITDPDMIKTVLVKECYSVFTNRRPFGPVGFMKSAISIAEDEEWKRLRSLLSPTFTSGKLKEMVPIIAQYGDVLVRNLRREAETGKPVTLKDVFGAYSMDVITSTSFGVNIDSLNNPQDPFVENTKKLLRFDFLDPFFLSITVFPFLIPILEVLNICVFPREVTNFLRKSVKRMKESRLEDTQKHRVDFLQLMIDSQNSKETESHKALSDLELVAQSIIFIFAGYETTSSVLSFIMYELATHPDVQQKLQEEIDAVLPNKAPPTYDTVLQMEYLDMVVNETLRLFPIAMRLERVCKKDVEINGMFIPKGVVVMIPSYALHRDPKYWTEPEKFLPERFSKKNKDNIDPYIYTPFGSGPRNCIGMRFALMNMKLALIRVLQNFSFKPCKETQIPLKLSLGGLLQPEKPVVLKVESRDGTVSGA

[3] = in vivo; conditions: CD1, mouse, po, 5 mg/kg
[4] = in vivo; conditions: CD1, mouse, iv, 1 mg/kg
[5] = organism: Mus musculus; conditions: in vivo, po, 5 mg/kg
[6] = biological target: T2, Cytochrome P450 1A2 (Homo sapiens, UniProt P05177)
T2 sequence (P05177 whole entry): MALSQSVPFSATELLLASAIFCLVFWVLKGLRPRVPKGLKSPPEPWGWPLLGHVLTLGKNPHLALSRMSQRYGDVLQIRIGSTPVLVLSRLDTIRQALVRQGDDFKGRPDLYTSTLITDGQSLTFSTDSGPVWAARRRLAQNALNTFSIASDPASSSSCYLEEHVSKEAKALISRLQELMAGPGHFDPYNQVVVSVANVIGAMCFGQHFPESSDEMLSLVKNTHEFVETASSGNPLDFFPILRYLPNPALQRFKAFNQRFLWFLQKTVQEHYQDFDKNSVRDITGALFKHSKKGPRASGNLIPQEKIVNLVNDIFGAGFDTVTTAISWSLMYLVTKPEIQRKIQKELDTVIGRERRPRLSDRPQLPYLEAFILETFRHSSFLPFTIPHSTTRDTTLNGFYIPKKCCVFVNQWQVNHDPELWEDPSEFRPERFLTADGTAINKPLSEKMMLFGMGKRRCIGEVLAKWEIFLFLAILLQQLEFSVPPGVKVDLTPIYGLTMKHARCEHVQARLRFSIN

[7] = biological target: Cytochrome P450 2C9 (Homo sapiens, UniProt P11712)
Cytochrome P450 2C9, sequence (P11712 whole entry): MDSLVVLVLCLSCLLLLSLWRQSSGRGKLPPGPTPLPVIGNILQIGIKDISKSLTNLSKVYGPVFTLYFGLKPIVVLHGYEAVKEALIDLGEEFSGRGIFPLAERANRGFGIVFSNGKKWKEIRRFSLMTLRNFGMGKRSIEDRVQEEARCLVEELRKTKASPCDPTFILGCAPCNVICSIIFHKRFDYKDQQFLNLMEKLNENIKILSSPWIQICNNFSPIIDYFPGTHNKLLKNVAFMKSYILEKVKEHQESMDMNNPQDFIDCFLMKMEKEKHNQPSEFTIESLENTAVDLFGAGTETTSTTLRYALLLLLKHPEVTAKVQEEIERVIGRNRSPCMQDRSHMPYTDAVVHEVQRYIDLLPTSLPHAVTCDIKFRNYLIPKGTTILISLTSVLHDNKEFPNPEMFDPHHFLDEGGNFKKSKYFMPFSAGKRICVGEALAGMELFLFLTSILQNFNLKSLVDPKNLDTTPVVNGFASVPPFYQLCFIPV

[8] = Bioavailability in CD1 mouse; conditions: in vivo
[9] = tested on: T47D; test: Activity against human T47D cell line; type: functional
[10] = biological target: Cytochrome P450 2D6 (Homo sapiens, UniProt P10635)
Cytochrome P450 2D6, sequence (P10635 whole entry): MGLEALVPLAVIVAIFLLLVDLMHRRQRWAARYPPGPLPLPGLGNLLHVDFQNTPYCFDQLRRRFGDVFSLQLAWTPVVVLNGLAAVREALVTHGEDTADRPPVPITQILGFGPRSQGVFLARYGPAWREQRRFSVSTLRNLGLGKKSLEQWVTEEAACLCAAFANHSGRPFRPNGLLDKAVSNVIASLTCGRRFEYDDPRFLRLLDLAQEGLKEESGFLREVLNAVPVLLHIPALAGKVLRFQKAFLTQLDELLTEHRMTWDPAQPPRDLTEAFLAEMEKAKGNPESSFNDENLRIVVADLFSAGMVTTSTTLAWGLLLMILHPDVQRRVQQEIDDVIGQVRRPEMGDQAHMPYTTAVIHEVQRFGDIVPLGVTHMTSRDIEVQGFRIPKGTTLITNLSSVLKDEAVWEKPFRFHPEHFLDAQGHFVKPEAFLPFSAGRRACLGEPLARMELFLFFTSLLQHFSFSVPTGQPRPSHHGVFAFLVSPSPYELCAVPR

[11] = Plasma concentration in CD1 mouse at 5 mg/kg, po after 2 hrs; type: ADME, organism-based; design: dose 5 mg/kg, route oral
Method in brief: (§1)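 Female CD-1 mice, about six weeks old, got atRA by oral gavage at 10 mL/kg (5 mg/kg), from a 0.5 mg/mL solution in 1.5% v/v DMSO in safflower oil. Three mice per timepoint gave terminal cardiac blood in EDTA.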

[12] = tested on: Mus musculus; test: AUC(0-tz) in CD1 mouse at 5 mg/kg, po co-administered with 3-[6-(2-dimethylamino- 1-imidazol-1-yl-butyl)-naphthalen-2-yloxy]- 2,2-dimethyl-propionic acid at 10 mg/kg, po; type: ADME, organism-based, Plasma; conditions: in vivo
Method in brief: (§2)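 Female CD-1 mice, about six weeks old, got atRA at 5 mg/kg by gavage (0.5 mg/mL in 1.5% v/v DMSO/safflower oil, 10 mL/kg). This was given immediately before the inhibitor at 10 mg/kg orally in water for injection. Three mice per timepoint gave cardiac EDTA blood. Plasma was acetonitrile-precipitated, and atRA was read by HPLC-UV against blank mouse plasma standards. AUC came from noncompartmental analysis of median values.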

[13] = Plasma concentration in CD1 mouse at 5 mg/kg, po after 8 hrs; type: ADME, organism-based; design: dose 5 mg/kg, route oral; method in brief: as §1
[14] = tested on: Mus musculus; test: AUC(0-tz) in CD1 mouse at 5 mg/kg, po co-administered with 3-[6-(2-dimethylamino- 1-imidazol-1-yl-propyl)-naphthalen-2-yloxy]- 2,2-dimethyl-propionic acid at 10 mg/kg, po; type: ADME, organism-based, Plasma; conditions: in vivo; method in brief: as §2
[15] = Plasma concentration in CD1 mouse at 5 mg/kg, po after 2 hrs co-administered with 3-[6-(2-dimethylamino- 1-imidazol-1-yl-butyl)-naphthalen-2-yloxy]- 2,2-dimethyl-propionic acid at 10 mg/kg, po; type: ADME, organism-based; method in brief: as §2
[16] = tested on: Mus musculus; test: AUC(0-tz) in CD1 mouse at 5 mg/kg, po; type: ADME, organism-based, Plasma; design: dose 5 mg/kg, route oral; conditions: in vivo; method in brief: as §1
[17] = Plasma concentration in CD1 mouse at 5 mg/kg, po after 2 hrs co-administered with 3-[6-(2-dimethylamino- 1-imidazol-1-yl-propyl)-naphthalen-2-yloxy]- 2,2-dimethyl-propionic acid at 10 mg/kg, po; type: ADME, organism-based; method in brief: as §2
[18] = Plasma concentration in CD1 mouse at 5 mg/kg, po after 8 hrs co-administered with 3-[6-(2-dimethylamino- 1-imidazol-1-yl-butyl)-naphthalen-2-yloxy]- 2,2-dimethyl-propionic acid at 10 mg/kg, po; type: ADME, organism-based; method in brief: as §2
[19] = Plasma concentration in CD1 mouse at 5 mg/kg, po after 8 hrs co-administered with 3-[6-(2-dimethylamino- 1-imidazol-1-yl-propyl)-naphthalen-2-yloxy]- 2,2-dimethyl-propionic acid at 10 mg/kg, po; type: ADME, organism-based; method in brief: as §2

SMILES: CN(C)C[C@@H](c1ccc2cc(OCC(C)(C)C(=O)O)ccc2c1)n1ccnc1
IC50 [1]: 403 nM

SMILES: CCCCN(C)[C@H](C)[C@@H](c1ccc2cc(OCC(C)(C)C(=O)O)ccc2c1)n1ccnc1
IC50 [1]: 60 nM

SMILES: C[C@H]([C@@H](c1ccc2cc(OCC3(C(=O)O)CC3)ccc2c1)n1ccnc1)N(C)C
IC50 [2]: 7500 nM | IC50 [1]: 34.7 nM

SMILES: C[C@H]([C@@H](c1ccc2cc(OCC3(C(=O)O)CCC3)ccc2c1)n1ccnc1)N(C)C
IC50 [2]: 7000 nM | IC50 [1]: 40 nM

SMILES: C[C@H]([C@@H](c1ccc2cc(OCC(C)(C)C(=O)O)ccc2c1)n1ccnc1)N(C)C1CCCCC1
IC50 [1]: 125 nM

SMILES: C[C@H]([C@@H](c1ccc2cc(OCC(C)(C)C(=O)O)ccc2c1)n1ccnc1)N(C)C
Activity [9]: 125 nM

SMILES: C[C@H]([C@@H](c1ccc2cc(OCC(C)(C)C(=O)O)ccc2c1)n1ccnc1)N1CCOCC1
IC50 [2]: 2150 nM | IC50 [1]: 34 nM

SMILES: C[C@H]([C@@H](c1ccc2cc(OCC(C)(C)C(=O)O)ccc2c1)n1ccnc1)N1CCCC1
IC50 [1]: 583 nM

SMILES: CCC(CC)(COc1ccc2cc([C@H]([C@@H](C)N(C)C)n3ccnc3)ccc2c1)C(=O)O
IC50 [1]: 37 nM

SMILES: C[C@H]([C@@H](c1ccc2cc(OCC3(C(=O)O)CCOCC3)ccc2c1)n1ccnc1)N(C)C
IC50 [2]: > 20000 nM | IC50 [1]: 46.7 nM

SMILES: CN(C)C(C)(C)[C@@H](c1ccc2cc(OCC(C)(C)C(=O)O)ccc2c1)n1ccnc1
IC50 [1]: 26 nM

SMILES: CC1=C(/C=C/C(C)=C/C=C/C(C)=C/C(=O)O)C(C)(C)CCC1 [TRETINOIN]
concentration at 2 h [11]: 5.24 µM | AUC [12]: 9900 ng·h/mL | concentration at 8 h [13]: < 0.01 µM | AUC [14]: 6470 ng·h/mL | concentration at 2 h [15]: 7.72 µM | AUC [16]: 1690 ng·h/mL | concentration at 2 h [17]: 6.66 µM | concentration at 8 h [18]: 2.73 µM | concentration at 8 h [19]: 0.04 µM

More lines, main results first:

IC50 [2]: 1010 nM | IC50 [1]: 1.4 nM
SMILES: CCN(CC)[C@H](C)[C@@H](c1ccc2cc(OCC3(C(=O)O)CCCC3)ccc2c1)n1ccnc1

IC50 [2]: 800 nM | IC50 [1]: 1.6 nM
SMILES: CC(C)N(C)[C@H](C)[C@@H](c1ccc2cc(OCC3(C(=O)O)CCCC3)ccc2c1)n1ccnc1

IC50 [1]: 3 nM
SMILES: CC(C)N(C)[C@H](C)[C@@H](c1ccc2cc(OCC(C)(C)C(=O)O)ccc2c1)n1ccnc1

Cmax [3]: 23 µM | half-life [4]: 2.46 h | AUC [5]: 17500 ng·h/mL | IC50 [6]: > 5000 nM | IC50 [7]: > 5000 nM | IC50 [2]: 8000 nM | bioavailability [8]: 99% | IC50 [1]: 11.2 nM | IC50 [10]: > 5000 nM
SMILES: C[C@H]([C@@H](c1ccc2cc(OCC3(C(=O)O)CCCCC3)ccc2c1)n1ccnc1)N(C)C
Activity [9]: <100 nM

Cmax [3]: 13 µM | half-life [4]: 7.1 h | AUC [5]: 18900 ng·h/mL | IC50 [6]: > 5000 nM | IC50 [7]: > 5000 nM | IC50 [2]: 2300 nM | bioavailability [8]: 99% | IC50 [1]: 4.2 nM | IC50 [10]: > 5000 nM
SMILES: CCN(C)[C@H](C)[C@@H](c1ccc2cc(OCC3(C(=O)O)CCCC3)ccc2c1)n1ccnc1
Activity [9]: <100 nM

IC50 [1]: 5 nM
SMILES: CCN(CC)[C@H](C)[C@@H](c1ccc2cc(OCC(C)(C)C(=O)O)ccc2c1)n1ccnc1

Cmax [3]: 6.7 µM | half-life [4]: 2.76 h | AUC [5]: 5430 ng·h/mL | IC50 [6]: > 5000 nM | IC50 [7]: > 5000 nM | bioavailability [8]: 73% | IC50 [1]: 1.3 nM | IC50 [10]: > 5000 nM
SMILES: CC[C@H]([C@@H](c1ccc2cc(OCC(C)(C)C(=O)O)ccc2c1)n1ccnc1)N(C)C
Activity [9]: <5 nM

IC50 [1]: 9 nM
SMILES: CCN(C)[C@H](C)[C@@H](c1ccc2cc(OCC(C)(C)C(=O)O)ccc2c1)n1ccnc1

Cmax [3]: 5.5 µM | half-life [4]: 2.49 h | AUC [5]: 5800 ng·h/mL | IC50 [6]: > 5000 nM | IC50 [7]: > 5000 nM | IC50 [2]: 8200 nM | bioavailability [8]: 77% | IC50 [1]: 7.3 nM | IC50 [10]: > 5000 nM
SMILES: C[C@H]([C@@H](c1ccc2cc(OCC3(C(=O)O)CCCC3)ccc2c1)n1ccnc1)N(C)C
Activity [9]: <100 nM
